Measurements reported in ChEMBL document CHEMBL3108756, “Evaluation of aminohydantoins as a novel class of antimalarial agents” (ACS Med Chem Lett, 2014).
The source made the active and inactive calls. The calls are words filed in the database; no cut-off is given here.

Columns and labels:
[1] = tested on: Plasmodium falciparum; experiment: Antimalarial activity against chloroquine-sensitive Plasmodium falciparum 3D7 infected in […] after 72 hrs by SYBR Green I-based fluorescence method; format: functional, organism-based; settings: for IC50: 3D7, 72 h
[2] = Selectivity ratio of IC50 for human BACE1 to IC50 for Plasmodium falciparum plasmepsin-2
[3] = Selectivity ratio of IC50 for human cathepsin D to IC50 for Plasmodium falciparum plasmepsin-2
[4] = Selectivity ratio of IC50 for human cathepsin E to IC50 for Plasmodium falciparum plasmepsin-2
[5] = target: Plasmepsin V (Plasmodium falciparum (isolate 3D7)) (UniProt Q8I6Z5); experiment: (§1) Inhibition of Plasmodium falciparum […] plasmepsin-5 using DABCYL-GNKRTLAQKQG-EDANS as substrate measured every 15 mins of 75 mins by fluorescence assay
[6] = tested on: Plasmodium chabaudi; experiment: Antimalarial activity against Plasmodium chabaudi ASS infected in NIH mouse assessed as inhibition of parasitemia at 100 mg/kg, po qd for 4 days; format: functional; settings: 96 h
In short: (§2)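 Mice infected with P. chabaudi were given oral doses once daily for four days, starting four hours after infection. Parasitemia was read on Day 4 postinoculation and expressed as percent inhibition of parasitemia.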

[7] = target: Cytochrome P450 2D6 (Homo sapiens, UniProt P10635); experiment: Inhibition of human recombinant CYP2D6 after 30 mins; format: ADME; settings: recombinant enzyme, 0.5 h
[8] = tested on: Plasmodium falciparum; experiment: Antimalarial activity against chloroquine-sensitive Plasmodium falciparum 3D7 infected in […] after 48 hrs by SYBR Green I-based fluorescence method; format: functional, organism-based
[9] = target: Cytochrome P450 2C9 (Homo sapiens, UniProt P11712); experiment: Inhibition of human recombinant CYP2C9 after 30 mins; format: ADME; settings: recombinant enzyme, 0.5 h
[10] = Plasma concentration in Plasmodium chabaudi ASS infected NIH mouse at 100 mg/kg, po qd measured 6 hrs after post last dose on day 3; format: ADME, organism-based; parameters: dose 100 mg/kg, route oral
In short: (§3)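 P. chabaudi-infected mice were dosed orally once daily for four days, starting four hours post-infection. Plasma compound levels were measured at 1, 6 and 24 h after the last dose on Day 3.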

[11] = target: Cytochrome P450 3A4 (Homo sapiens, UniProt P08684); experiment: Inhibition of human recombinant CYP3A4 after 30 mins; format: ADME; settings: recombinant enzyme, 0.5 h
[12] = Plasma concentration in Plasmodium chabaudi ASS infected NIH mouse at 100 mg/kg, po qd measured 24 hrs after post last dose on day 3; format: ADME, organism-based; parameters: dose 100 mg/kg, route oral; in short: as §3
[13] = Plasma concentration in Plasmodium chabaudi ASS infected NIH mouse at 100 mg/kg, po qd measured 1 hr after post last dose on day 3; format: ADME, organism-based; parameters: dose 100 mg/kg, route oral; in short: as §3
[14] = tested on: HepG2; experiment: Cytotoxicity against human HepG2 cells after 72 hrs; format: cell-based; settings: hepg2, 72 h
[15] = target: T1, Cytochrome P450 1A2 (Homo sapiens, UniProt P05177); experiment: Inhibition of human recombinant CYP1A2 after 30 mins; format: ADME; settings: recombinant enzyme, 0.5 h
T1 sequence (P05177 whole entry): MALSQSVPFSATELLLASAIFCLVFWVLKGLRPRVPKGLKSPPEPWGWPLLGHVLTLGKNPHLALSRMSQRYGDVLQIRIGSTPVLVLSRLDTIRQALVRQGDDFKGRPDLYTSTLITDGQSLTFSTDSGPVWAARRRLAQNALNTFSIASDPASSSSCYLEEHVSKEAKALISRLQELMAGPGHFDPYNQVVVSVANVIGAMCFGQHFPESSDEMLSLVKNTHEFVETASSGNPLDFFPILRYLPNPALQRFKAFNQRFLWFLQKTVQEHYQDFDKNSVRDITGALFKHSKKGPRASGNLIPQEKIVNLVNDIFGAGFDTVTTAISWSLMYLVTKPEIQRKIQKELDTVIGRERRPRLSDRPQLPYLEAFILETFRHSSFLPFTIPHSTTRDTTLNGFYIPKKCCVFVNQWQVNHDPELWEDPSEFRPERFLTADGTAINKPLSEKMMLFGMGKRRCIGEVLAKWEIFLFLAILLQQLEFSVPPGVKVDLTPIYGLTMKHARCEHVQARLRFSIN

[16] = tested on: Plasmodium falciparum; experiment: Antimalarial activity against chloroquine and pyrimethamine-resistant Plasmodium falciparum Dd2 infected in […] after 48 hrs by SYBR Green I-based fluorescence method; format: functional
[17] = target: Cytochrome P450 2C19 (Homo sapiens, UniProt P33261); experiment: Inhibition of human recombinant CYP2C19 after 30 mins; format: ADME; settings: recombinant enzyme, 0.5 h
[18] = tested on: Plasmepsin IV (Plasmodium falciparum); experiment: Inhibition of Plasmodium falciparum plasmepsin-4 after 60 mins by fluorescence assay
[19] = target: Plasmepsin II (Plasmodium falciparum) (UniProt P46925); experiment: Inhibition of Plasmodium falciparum plasmepsin-2 after 60 mins by fluorescence assay
[20] = target: Plasmepsin V (Plasmodium falciparum (isolate 3D7), UniProt Q8I6Z5); experiment: as §1
[21] = tested on: Plasmodium chabaudi; experiment: Antimalarial activity against Plasmodium chabaudi ASS infected in NIH mouse assessed as inhibition of parasitemia at 4.5 mg/kg, po qd for 4 days; format: functional; settings: 96 h; in short: as §2
[22] = Plasma concentration in Plasmodium chabaudi ASS infected NIH mouse at 110 mg/kg, po qd measured 24 hrs after post last dose on day 3; format: ADME, organism-based; parameters: dose 110 mg/kg, route oral; in short: as §3
[23] = Plasma concentration in Plasmodium chabaudi ASS infected NIH mouse at 110 mg/kg, po qd measured 30 mins after post last dose on day 3; format: ADME, organism-based; parameters: dose 110 mg/kg, route oral
[24] = tested on: Plasmodium chabaudi; experiment: Antimalarial activity against Plasmodium chabaudi ASS infected in NIH mouse assessed as inhibition of parasitemia at 110 mg/kg, po qd for 4 days; format: functional; settings: 96 h; in short: as §2

Sequence of Cytochrome P450 2C9 (P11712 whole entry): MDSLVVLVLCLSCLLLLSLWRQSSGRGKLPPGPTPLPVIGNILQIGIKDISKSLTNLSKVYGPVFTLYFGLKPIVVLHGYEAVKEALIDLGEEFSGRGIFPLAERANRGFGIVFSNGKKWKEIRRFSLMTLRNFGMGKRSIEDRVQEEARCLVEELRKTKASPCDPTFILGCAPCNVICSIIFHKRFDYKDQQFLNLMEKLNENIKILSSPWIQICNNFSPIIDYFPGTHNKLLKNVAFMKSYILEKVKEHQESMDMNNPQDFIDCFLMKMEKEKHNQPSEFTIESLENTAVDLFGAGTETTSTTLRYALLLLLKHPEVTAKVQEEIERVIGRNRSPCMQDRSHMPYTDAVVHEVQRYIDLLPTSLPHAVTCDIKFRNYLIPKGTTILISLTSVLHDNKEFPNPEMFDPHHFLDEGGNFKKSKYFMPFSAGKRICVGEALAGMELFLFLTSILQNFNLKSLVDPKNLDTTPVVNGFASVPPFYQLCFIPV
Sequence of Cytochrome P450 3A4 (P08684 whole entry): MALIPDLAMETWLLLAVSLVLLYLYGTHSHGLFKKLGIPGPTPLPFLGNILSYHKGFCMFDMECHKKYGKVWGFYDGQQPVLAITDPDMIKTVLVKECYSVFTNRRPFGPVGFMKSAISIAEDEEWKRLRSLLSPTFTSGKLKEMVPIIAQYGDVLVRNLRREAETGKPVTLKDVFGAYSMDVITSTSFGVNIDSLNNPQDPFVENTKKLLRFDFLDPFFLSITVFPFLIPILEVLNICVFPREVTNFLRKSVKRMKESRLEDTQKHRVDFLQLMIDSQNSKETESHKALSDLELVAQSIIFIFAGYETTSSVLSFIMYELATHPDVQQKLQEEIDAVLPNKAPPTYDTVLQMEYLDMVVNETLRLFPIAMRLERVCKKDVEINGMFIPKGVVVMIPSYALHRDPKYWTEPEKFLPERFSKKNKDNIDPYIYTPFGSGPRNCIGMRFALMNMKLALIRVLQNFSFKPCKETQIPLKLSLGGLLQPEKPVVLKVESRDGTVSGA
Sequence of Cytochrome P450 2C19 (P33261 whole entry): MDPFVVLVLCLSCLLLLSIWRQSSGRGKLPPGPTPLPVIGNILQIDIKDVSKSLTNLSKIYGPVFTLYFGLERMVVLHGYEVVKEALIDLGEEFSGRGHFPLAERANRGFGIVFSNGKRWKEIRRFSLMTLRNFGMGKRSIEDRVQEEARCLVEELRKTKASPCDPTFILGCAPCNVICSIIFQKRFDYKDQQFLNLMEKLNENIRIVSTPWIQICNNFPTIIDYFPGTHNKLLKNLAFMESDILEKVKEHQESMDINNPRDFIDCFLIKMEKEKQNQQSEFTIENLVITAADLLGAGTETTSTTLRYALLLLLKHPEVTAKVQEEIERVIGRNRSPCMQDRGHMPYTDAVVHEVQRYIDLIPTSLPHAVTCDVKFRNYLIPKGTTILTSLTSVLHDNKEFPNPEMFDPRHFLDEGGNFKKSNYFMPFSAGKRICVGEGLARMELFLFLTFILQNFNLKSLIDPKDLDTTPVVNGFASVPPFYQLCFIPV
Sequence of Cytochrome P450 2D6 (P10635 whole entry): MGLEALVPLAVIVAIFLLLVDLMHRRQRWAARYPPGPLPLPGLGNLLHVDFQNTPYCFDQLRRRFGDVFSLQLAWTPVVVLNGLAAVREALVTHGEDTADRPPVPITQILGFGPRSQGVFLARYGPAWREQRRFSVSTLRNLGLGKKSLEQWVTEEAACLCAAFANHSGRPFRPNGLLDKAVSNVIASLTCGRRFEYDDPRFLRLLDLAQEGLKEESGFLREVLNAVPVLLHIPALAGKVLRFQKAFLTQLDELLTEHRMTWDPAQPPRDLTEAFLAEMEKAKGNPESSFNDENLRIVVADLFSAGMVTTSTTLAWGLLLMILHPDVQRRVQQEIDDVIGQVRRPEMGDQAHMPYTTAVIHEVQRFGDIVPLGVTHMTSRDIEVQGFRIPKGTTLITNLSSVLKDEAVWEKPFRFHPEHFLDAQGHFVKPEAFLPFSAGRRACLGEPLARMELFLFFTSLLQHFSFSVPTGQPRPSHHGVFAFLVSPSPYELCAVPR
Sequence of Plasmepsin II (Plasmodium falciparum) (P46925 125-453 limits assumed): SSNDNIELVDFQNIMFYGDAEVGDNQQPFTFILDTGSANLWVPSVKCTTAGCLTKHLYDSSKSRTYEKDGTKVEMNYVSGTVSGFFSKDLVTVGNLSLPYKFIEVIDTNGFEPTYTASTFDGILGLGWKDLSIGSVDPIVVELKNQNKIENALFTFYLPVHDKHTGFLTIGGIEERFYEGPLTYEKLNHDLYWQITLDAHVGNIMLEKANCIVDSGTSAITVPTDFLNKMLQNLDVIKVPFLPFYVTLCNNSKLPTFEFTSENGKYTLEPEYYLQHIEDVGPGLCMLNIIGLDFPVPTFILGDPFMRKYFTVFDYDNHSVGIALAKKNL
Sequence of Plasmepsin V (Plasmodium falciparum (isolate 3D7)) (Q8I6Z5 whole entry, looked up): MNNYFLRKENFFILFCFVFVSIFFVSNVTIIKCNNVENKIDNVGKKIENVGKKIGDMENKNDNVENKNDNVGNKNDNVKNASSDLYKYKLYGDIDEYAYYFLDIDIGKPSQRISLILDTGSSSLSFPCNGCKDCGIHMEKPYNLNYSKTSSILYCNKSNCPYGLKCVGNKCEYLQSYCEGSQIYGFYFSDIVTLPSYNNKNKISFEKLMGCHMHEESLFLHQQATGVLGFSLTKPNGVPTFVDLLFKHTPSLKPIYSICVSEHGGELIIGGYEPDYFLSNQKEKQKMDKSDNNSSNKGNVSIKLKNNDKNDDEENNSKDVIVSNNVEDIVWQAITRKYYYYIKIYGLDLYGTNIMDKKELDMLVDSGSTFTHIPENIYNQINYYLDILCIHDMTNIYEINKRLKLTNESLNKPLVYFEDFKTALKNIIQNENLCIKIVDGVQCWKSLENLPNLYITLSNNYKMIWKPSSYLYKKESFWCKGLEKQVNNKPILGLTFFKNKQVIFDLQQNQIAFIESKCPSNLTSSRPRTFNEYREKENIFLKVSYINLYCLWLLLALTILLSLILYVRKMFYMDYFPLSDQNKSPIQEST
Sequence of Plasmepsin V (Q8I6Z5 whole entry): as the sequence (Q8I6Z5 whole entry, looked up) above

## COc1ccc(C2(c3cccc(-c4ccccn4)c3)NC(=N)N(C3CCCCC3)C2=O)cc1 (racemic)
[1]
  IC50: 1810 nM

## CCCN1C(=N)NC(c2ccc(OC)cc2)(c2ccc(OC)cc2)C1=O
[1]
  IC50: 1140 nM

## N=C1NC(c2ccccc2)(c2cccc(-c3cccnc3)c2)C(=O)N1C1CCCCC1 (racemic)
[1]
  IC50: 750 nM
[2]
  Ratio IC50: > 1000
[3]
  Ratio IC50: > 1000
[4]
  Ratio IC50: 200
[5]
  inhibition: inactive

## COc1ccc(C2(c3ccc(OC)cc3)NC(=N)N(C)C2=O)cc1
[1]
  IC50: 7920 nM

## CC(C)(C)N1C(=N)NC(c2ccccc2)(c2ccccc2)C1=O
[1]
  IC50: > 100000 nM

## N=C1NC(c2cccc(Cl)c2)(c2cccc(Cl)c2)C(=O)N1C1CCCCC1
[1]
  IC50: 1060 nM

## COc1ccc(C2(c3ccc(OC)cc3)NC(=N)N(C3CCN(C)CC3)C2=O)cc1
[1]
  IC50: 697 nM

## COc1ccc(C2(c3ccc(OC)cc3)NC(=N)N(CC3CCCCC3)C2=O)cc1
[1]
  IC50: 383 nM
[6]
  inhibition in vivo at 100 mg/kg: 73%
[7]
  inhibition (INH): Not Active
[8]
  inhibition: Active
[9]
  inhibition (INH): Not Active
[10]
  concentration at 6 h: 2190 ng/mL
[11]
  inhibition (INH): Active
[12]
  concentration at 24 h: 7 ng/mL
[13]
  concentration at 1 h: 2520 ng/mL
[14]
  Activity: Toxic
[15]
  inhibition (INH): Not Active
[16]
  inhibition: Active
[17]
  inhibition (INH): Not Active

## COc1ccc(C2(c3ccc(OC)cc3)NC(=O)N(C3CCCCC3)C2=O)cc1
[1]
  inhibition: inactive
[18]
  inhibition: inactive
[19]
  inhibition: inactive

## CCC(CN1C(=N)NC(c2ccc(OC)cc2)(c2ccc(OC)cc2)C1=O)c1ccccc1 (stereo not drawn)
[1]
  IC50: 244 nM

## N=C1NC(c2ccccc2)(c2cccc(OCc3ccccc3)c2)C(=O)N1C1CCCCC1 (racemic)
[1]
  IC50: 641 nM

## N=C1NC(c2ccc(OC(F)(F)F)cc2)(c2ccc(OC(F)(F)F)cc2)C(=O)N1C1CCCCC1
[1]
  IC50: 2200 nM

## COc1ccc(C2(c3ccc(OC)cc3)NC(=N)N(C3CCN(C(=O)OC(C)(C)C)CC3)C2=O)cc1
[1]
  IC50: 436 nM

## COc1ccc(C2(c3ccccc3)NC(=N)N(C3CCCCC3)C2=O)cc1 (racemic)
[1]
  IC50: 533 nM

## COc1cccc(C2(c3cccc(-c4ccncc4)c3)NC(=N)N(C3CCCCC3)C2=O)c1 (racemic)
[1]
  IC50: 318 nM

## N=C1NC(c2cccc(-c3cccnc3)c2)(c2cccc(-c3cccnc3)c2)C(=O)N1C1CCCCC1
[1]
  IC50: 725 nM

## COc1ccc(C2(c3ccc(OC)cc3)NC(=N)N(CC3CCOCC3)C2=O)cc1
[1]
  IC50: 463 nM
[6]
  inhibition in vivo at 100 mg/kg: 41%
[7]
  inhibition (INH): Not Active
[8]
  inhibition: Active
[9]
  inhibition (INH): Not Active
[10]
  concentration at 6 h: 3030 ng/mL
[11]
  inhibition (INH): Active
[12]
  concentration at 24 h: 123 ng/mL
[13]
  concentration at 1 h: 10400 ng/mL
[14]
  Activity: Toxic
[15]
  inhibition (INH): Not Active
[16]
  inhibition: Active
[17]
  inhibition (INH): Not Active

## N=C1NC(c2ccccc2)(c2cccc(Oc3ccccc3)c2)C(=O)N1C1CCCCC1 (racemic)
[1]
  IC50: 424 nM

## COc1ccc(C2(c3ccc(OC)cc3)NC(=N)N(Cc3ccccc3)C2=O)cc1
[1]
  IC50: 855 nM

## COc1ccc(C2(c3ccc(OC)cc3)NC(=N)N(C3CCCC3)C2=O)cc1
[1]
  IC50: 611 nM

## N=C1NC(c2ccccc2)(c2ccccc2)C(=O)N1Cc1ccccc1
[1]
  IC50: 8290 nM

## COc1ccc(C2(c3ccc(OC)cc3)NC(=N)N(c3ccccc3)C2=O)cc1
[1]
  IC50: 100000 nM

## COc1cccc(C2(c3cccc(OC)c3)NC(=N)N(C3CCCCC3)C2=O)c1
[1]
  IC50: 768 nM
[5]
  inhibition: inactive

## COc1ccc(C2(c3ccc(OC)cc3)NC(=N)N(C(C)C)C2=O)cc1
[1]
  IC50: 1660 nM

## CCOc1ccc(C2(c3ccc(OCC)cc3)NC(=N)N(C3CCCCC3)C2=O)cc1
[1]
  IC50: 466 nM

## Cc1cccc(C)c1OCC(=O)N[C@@H](Cc1ccccc1)[C@@H](O)C[C@H](Cc1ccccc1)NC(=O)[C@H](C(C)C)N1CCCNC1=O [LOPINAVIR]
[20]
  IC50: > 20000 nM

## COc1ccc(C2(c3ccc(OC)cc3)NC(=N)N(CCCc3ccccc3)C2=O)cc1
[1]
  IC50: 512 nM

## COc1cccc(C2(c3cccc(-c4cccnc4)c3)NC(=N)N(C3CCCCC3)C2=O)c1 (racemic)
[1]
  IC50: 787 nM

## COc1ccc(C2(c3cccc(-c4ccccc4)c3)NC(=N)N(C3CCCCC3)C2=O)cc1 (racemic)
[1]
  IC50: 1490 nM

## COc1cccc(C2(c3ccccc3)NC(=N)N(C3CCCCC3)C2=O)c1 (racemic)
[1]
  IC50: 917 nM

## CCN(CC)CCCC(C)Nc1ccnc2cc(Cl)ccc12 (stereo not drawn) [CHLOROQUINE]
[21]
  inhibition in vivo at 4.5 mg/kg: 100%

## N=C1NC(c2ccc(Cl)cc2)(c2ccc(Cl)cc2)C(=O)N1C1CCCCC1
[1]
  IC50: 1070 nM

## COc1ccc(C2(c3ccc(OC)cc3)NC(=N)N(C3CCC(O)CC3)C2=O)cc1 (stereo not drawn)
[1]
  IC50: 14800 nM

## COc1ccc(C2(c3ccc(OC)cc3)NC(=N)N(CCc3ccccc3)C2=O)cc1
[1]
  IC50: 2380 nM

## COc1ccc(C2(c3ccc(OC)cc3)NC(=N)N(C3CCC3)C2=O)cc1
[1]
  IC50: 722 nM

## Cc1ccc(C2(c3ccc(C)cc3)NC(=N)N(C3CCCCC3)C2=O)cc1
[1]
  IC50: 1260 nM

## COc1ccc(C2(c3ccc(OC)cc3)NC(=N)N(C3CCOCC3)C2=O)cc1
[1]
  IC50: 459 nM
[7]
  inhibition (INH): Not Active
[8]
  inhibition: Active
[9]
  inhibition (INH): Not Active
[11]
  inhibition (INH): Active
[22]
  concentration at 24 h: 29 ng/mL
[23]
  concentration at 0.5 h: 4140 ng/mL
[14]
  Activity: Toxic
[24]
  inhibition in vivo at 110 mg/kg: 63%
[15]
  inhibition (INH): Not Active
[16]
  inhibition: Active
[17]
  inhibition (INH): Not Active

## COc1ccc(C2(c3cccc(-c4cccnc4)c3)NC(=N)N(C3CCCCC3)C2=O)cc1 (racemic)
[1]
  IC50: 595 nM

## Cc1cccc(C2(c3cccc(C)c3)NC(=N)N(C3CCCCC3)C2=O)c1
[1]
  IC50: 533 nM

## COc1ccc(C2(c3ccc(OC)cc3)NC(=N)N(C3CCNCC3)C2=O)cc1
[1]
  IC50: > 5000 nM

## COc1ccc(C2(c3ccc(OC)cc3)NC(=S)N(C3CCCCC3)C2=O)cc1
[1]
  inhibition: inactive
[19]
  inhibition: inactive

## CCN1C(=N)NC(c2ccc(OC)cc2)(c2ccc(OC)cc2)C1=O
[1]
  IC50: 3950 nM

## N=C1NC(c2ccccc2)(c2ccccc2)C(=O)N1C1CCCCC1
[1]
  IC50: 3850 nM

## COc1ccc(C2(c3ccc(OC)cc3)NC(=N)N(C3CC3)C2=O)cc1
[1]
  IC50: 4110 nM

## COc1ccc(C2(c3ccc(OC)cc3)NC(=N)N(C3CCCCCC3)C2=O)cc1
[1]
  IC50: 427 nM
